# In ChEMBL document CHEMBL1154198, “Chemical genetics of Plasmodium falciparum” (Nature, 2010):
# pEC50: −log10 of the molar value.
# Experiments:
# Plasmodium falciparum [1] = experiment: ST_JUDE: Plasmodium falciparum 3D7 EC50 (uM) as measured by SYBR green dye; type: functional, organism-based
# Plasmodium falciparum [2] = experiment: ST_JUDE: Plasmodium falciparum K1 EC50 (uM) as measured by SYBR green dye; type: functional, organism-based
# Plasmodium falciparum [3] = experiment: ST_JUDE: Cytotoxicity against Plasmodium falciparum 3D7; type: functional, organism-based
# How it was run: (§1)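 Asexual P. falciparum grown in human erythrocytes, exposed to compounds for 72 h, and growth read as the DNA quantity in treated versus control cultures. Dose-response run at 12 concentrations from 10 μM to 5 nM.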
# Plasmodium falciparum [4] = experiment: ST_JUDE: Cytotoxicity against Plasmodium falciparum K1; type: functional, organism-based; how it was run: as §1
# Plasmodium falciparum [5] = experiment: ST_JUDE: Cytotoxicity against Plasmodium falciparum V1/S; type: functional, organism-based
# Toxoplasma gondii = experiment: ST_JUDE: Growth inhibition of to Toxoplasma gondii, in human U-2OS cells, as measured by luciferase.; type: functional, organism-based; conditions: RH, U2OS
# How it was run: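 T. gondii parasites engineered to express luciferase; drug sensitivity read by luminescence.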
# Trypanosoma brucei = experiment: ST_JUDE: Cytotoxicity using luciferase to measure ATP as an indicator of the viability of Trypanosoma brucei; type: functional, organism-based
# Leishmania major = experiment: ST_JUDE: Cytotoxicity using Alamar Blue to measure viability of Leishmania major; type: functional, organism-based
# How it was run: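 L. major promastigotes; drug susceptibility read with Alamar Blue.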
# [6] = ST_JUDE: Cytotoxicity using luciferase to measure ATP as an indicator of the viability of human foreskin fibroblast cells (BJ); type: toxicity, cell-based
# [7] = ST_JUDE: Cytotoxicity using luciferase to measure ATP as an indicator of the viability of human epithelial hepatocellular carcinoma cells (HepG2); type: toxicity, cell-based
# [8] = ST_JUDE: Cytotoxicity using luciferase to measure ATP as an indicator of the viability of human epithelial embryonic kidney cells (HEK293); type: toxicity, cell-based
# [9] = ST_JUDE: Cytotoxicity using luciferase to measure ATP as an indicator of the viability of human Burkitt''s lymphoma lymphoblast cells (Raji); type: toxicity, cell-based
# Plasmodium falciparum [10] = experiment: ST_JUDE: Cytotoxicity against Plasmodium falciparum Dd2; type: functional, organism-based
# Plasmodium falciparum [11] = experiment: ST_JUDE: Cytotoxicity against Plasmodium falciparum W2; type: functional, organism-based
# Plasmodium falciparum [12] = experiment: ST_JUDE: Cytotoxicity against Plasmodium falciparum SB-A6; type: functional, organism-based
# Plasmodium falciparum [13] = experiment: ST_JUDE: Cytotoxicity against Plasmodium falciparum D10 transfected with yeast DHOD; type: functional, organism-based
pEC50 (Plasmodium falciparum [1]),pEC50 (Plasmodium falciparum [2]),SMILES,pEC50 (Plasmodium falciparum [3]),pEC50 (Plasmodium falciparum [4]),pEC50 (Plasmodium falciparum [5]),pEC50 (Toxoplasma gondii),pEC50 (Trypanosoma brucei),pEC50 (Leishmania major),pEC50 [6],pEC50 [7],pEC50 [8],pEC50 [9],pEC50 (Plasmodium falciparum [10]),pEC50 (Plasmodium falciparum [11]),pEC50 (Plasmodium falciparum [12]),pEC50 (Plasmodium falciparum [13])
7.69,7.69,COc1cc(OC)c(NC(=O)C2c3ccccc3C(=O)N(CC(C)C)C2c2cccs2)cc1Cl (centres undefined),7.33,7.03,6.88,< 4.61,5.11,< 4.71,< 4.35,< 4.35,< 4.35,< 4.35,7.26,7.80,7.08,7.14
5.82,5.86,C/C=C/c1n(C)c2ccccc2[n+]1C,6.04,6.00,5.86,< 4.66,< 4.41,< 4.76,< 4.40,< 4.40,< 4.40,< 4.40,5.79,5.72,5.97,6.15
6.71,6.55,CC(=O)c1cccc(NC(=O)C2c3ccccc3C(=O)N(CC(C)C)C2c2cccs2)c1 (centres undefined),6.44,6.45,6.43,< 4.63,5.23,< 4.73,< 4.36,< 4.36,< 4.36,< 4.36,6.41,< 4.96,6.38,6.39
6.74,7.07,Cc1ccc2c(c1)C=C/C(=C\c1sc3ccccc3[n+]1C)N2C,6.84,6.82,6.83,5.40,6.76,8.92,5.10,5.65,5.18,6.13,6.69,7.81,6.49,6.72
6.44,6.85,Cc1ccc2c(c1)S/C(=C\c1sc3ccccc3[n+]1C)N2CCO,6.26,6.25,6.24,< 4.89,4.96,6.95,< 4.63,< 4.63,< 4.63,5.51,6.37,6.31,6.22,6.36
6.64,6.44,CSC(=S)N/N=C(\c1ccccc1)c1ccccn1,6.25,6.06,6.39,5.79,5.66,< 4.74,< 4.37,< 4.37,< 4.37,7.48,9.10,< 4.96,6.48,6.40
5.89,5.92,O=[N+]([O-])c1cc(CN2CCN(c3cccc(C(F)(F)F)c3)CC2)c2cccnc2c1O,6.17,< 5.09,< 5.09,< 4.76,5.87,< 4.87,< 4.50,< 4.50,< 4.50,< 4.50,6.10,< 5.09,6.19,5.97
6.99,6.87,CCO/C(O)=C1\C(C)=NC2=C(C(=O)CC(c3ccc(OC)c(OC)c3)C2)C1c1ccccc1C (centres undefined),7.01,6.92,6.98,< 4.63,< 4.39,< 4.74,< 4.37,< 4.37,< 4.37,< 4.37,7.02,7.26,7.06,7.06
6.27,5.90,CCN(CC)CCCOC(=O)c1c(C)oc2cc3c(C(=O)OCCCN(CC)CC)c(C)oc3cc12,5.67,5.54,< 5.00,4.96,5.28,< 4.78,< 4.41,5.33,4.53,4.63,6.56,6.10,6.27,5.76
6.37,6.93,CO/C(O)=C1\C(C)=NC2=C(C(=O)CC(c3ccc(OC)c(OC)c3)C2)C1c1ccccc1C (centres undefined),6.51,6.66,6.60,< 4.64,4.77,< 4.75,< 4.38,< 4.38,< 4.38,< 4.38,6.24,6.65,6.75,6.71
6.26,6.66,COc1ccc(Nc2cc(C)c3ccc(O)cc3n2)cc1,6.16,6.62,6.51,4.59,< 4.34,< 4.69,< 4.32,4.37,< 4.32,< 4.32,6.15,6.55,5.91,5.97
6.33,6.13,Cc1ccc(NC(=O)C2c3ccccc3C(=O)N(CC(C)C)C2c2cccs2)c(Cl)c1 (centres undefined),< 4.95,< 4.95,5.93,< 4.62,5.10,< 4.72,< 4.36,< 4.36,< 4.36,< 4.36,6.01,6.07,6.13,6.20
6.14,6.65,CC(C)c1ccccc1Oc1c(C(F)(F)F)oc2c(CN3CCN(C)CC3)c(O)ccc2c1=O,6.73,6.80,6.75,< 4.94,< 4.70,6.49,< 4.68,< 4.68,< 4.68,< 4.68,5.74,6.60,6.48,6.64
6.30,6.67,CCOc1cc(C2CC(=O)NC3=C2C(=O)CC(c2ccccc2Cl)C3)cc(Cl)c1O (centres undefined),6.05,6.04,5.97,< 4.63,4.71,< 4.73,< 4.36,< 4.36,< 4.36,< 4.36,5.99,6.07,5.94,5.92
6.75,6.92,CCO/C(O)=C1\C(C)=NC2=C(C(=O)CC(c3ccc(OC)c(OC)c3)C2)C1c1ccc([N+](=O)[O-])cc1 (centres undefined),6.77,6.57,6.22,< 4.62,5.08,< 4.73,< 4.36,< 4.36,< 4.36,< 4.36,6.22,6.62,6.64,6.57
5.84,6.06,O=C(c1ccccc1)N1CCN(c2ccccc2NC(=O)C(Cl)(Cl)Cl)CC1,6.04,6.08,5.95,< 4.73,4.57,< 4.84,< 4.47,< 4.47,< 4.47,< 4.47,5.56,< 5.06,5.87,5.38
6.10,5.77,Clc1ccc(Nc2nc(NCc3ccco3)c3ccccc3n2)cc1,5.90,5.74,< 4.92,< 4.60,5.04,9.22,< 4.33,4.62,4.51,< 4.33,6.09,< 4.92,6.41,5.94

SMILES,pEC50 (Plasmodium falciparum [1]),pEC50 (Plasmodium falciparum [2]),pEC50 (Plasmodium falciparum [3]),pEC50 (Plasmodium falciparum [4]),pEC50 (Plasmodium falciparum [5]),pEC50 (Toxoplasma gondii),pEC50 (Trypanosoma brucei),pEC50 (Leishmania major),pEC50 [6],pEC50 [7],pEC50 [8],pEC50 [9],pEC50 (Plasmodium falciparum [10]),pEC50 (Plasmodium falciparum [11]),pEC50 (Plasmodium falciparum [12]),pEC50 (Plasmodium falciparum [13])
Cc1ccc2c(c1)N(C)/C(=C/c1cccc[n+]1C)S2,6.61,6.75,6.23,6.17,6.25,< 4.90,5.98,7.97,< 4.64,< 4.64,< 4.64,5.66,6.19,5.96,5.99,6.07
COc1ccc(C2CC(=O)C3=C(C2)NC(=O)CC3c2ccc(Br)cc2)cc1OC (centres undefined),5.94,6.19,5.98,5.96,5.75,< 4.58,4.59,< 4.69,< 4.32,< 4.32,< 4.32,< 4.32,6.13,5.11,5.83,5.75
